From ChEMBL document CHEMBL3352616, “Quinazoline-sulfonamides with potent inhibitory activity against the α-carbonic anhydrase from Vibrio cholerae” (Bioorg Med Chem, 2014)

Experiment: Inhibition of Vibrio cholerae alpha-carbonic anhydrase preincubated for 15 mins by stopped-flow CO2 hydration assay
Method in brief: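 Stopped-flow CO2 hydration assay, phenol red 0.2 mM read at 557 nm, 20 mM Hepes pH 7.4 with 20 mM NaBF4 for ionic strength. Initial rates followed 10–100 s, CO2 1.7–17 mM. Inhibitor (10 mM DMSO stock, buffer dilutions down to 0.01 nM) preincubated with enzyme 15 min at RT. Uncatalyzed rate subtracted; Ki by nonlinear least squares and Cheng–Prusoff, mean of ≥3 determinations.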

| SMILES | Ki [nM] |
| --- | --- |
| C=CCn1c(SCC(=O)Nc2ccc(S(N)(=O)=O)cc2)nc2ccc(C)cc2c1=O | 6 |
| Cc1ccc2nc(SCC(=O)Nc3ccc(S(N)(=O)=O)cc3)n(Cc3ccccc3)c(=O)c2c1 | 2.7 |
| Cc1cccc2c(=O)n(Cc3ccccc3)c(SCC(=O)Nc3ccc(S(N)(=O)=O)cc3)nc12 | 8.5 |
| COc1ccc2nc(SCC(=O)Nc3ccc(S(N)(=O)=O)cc3)n(Cc3ccccc3)c(=O)c2c1 | > 10000 |
| COc1cccc2c(=O)n(Cc3ccccc3)c(SCC(=O)Nc3ccc(S(N)(=O)=O)cc3)nc12 | > 10000 |
| C=CCn1c(SCC(=O)Nc2ccc(S(N)(=O)=O)cc2)nc2ccc([N+](=O)[O-])cc2c1=O | 6.6 |
| NS(=O)(=O)c1ccc(NC(=O)CSc2nc3ccc([N+](=O)[O-])cc3c(=O)n2Cc2ccccc2)cc1 | > 10000 |
| Cc1cccc2nc(SCC(=O)Nc3ccc(S(N)(=O)=O)cc3)n(Cc3ccccc3)c(=S)c12 | 7.7 |
| Cc1ccc2nc(SCC(=O)Nc3ccc(S(N)(=O)=O)cc3)n(Cc3ccccc3)c(=S)c2c1 | 5.5 |
| Cc1cccc2c(=S)n(Cc3ccccc3)c(SCC(=O)Nc3ccc(S(N)(=O)=O)cc3)nc12 | 8.7 |
| COc1cccc2c(=S)n(Cc3ccccc3)c(SCC(=O)Nc3ccc(S(N)(=O)=O)cc3)nc12 | 7.9 |
| NS(=O)(=O)c1ccc(NC(=O)CSc2nc3ccc([N+](=O)[O-])cc3c(=S)n2Cc2ccccc2)cc1 | > 10000 |
